The record followed here is ChEMBL document CHEMBL4145615, “Indolyl Azaspiroketal Mannich Bases Are Potent Antimycobacterial Agents with Selective Membrane Permeabilizing Effects and in Vivo Activity” (J Med Chem, 2018).

The subject of one series is Vero C1008. Kind of series: Cytotoxicity against African green monkey Vero E6 cells assessed as cell growth inhibition after 48 hrs by celltitre 96 aqueous one-based assay. The settings on record: Chlorocebus sabaeus, Vero C1008, 48 h.
Series [1] in a line: Hemolytic activity against human RBC after 1 hr. In kind it is ADME, cell-based, Erythrocyte. The settings on record: red blood cells (erythrocytes). The procedure, abridged:
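Human red blood cells were exposed to the test compound at a range of concentrations in phosphate-buffered saline for 1 h at 37°C. Hemolysis was referenced to 2% Triton X-100, taken as 100% hemolysis. The value reported is the concentration that lyses 50% of RBCs.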

Series [2] concerns Mycobacterium tuberculosis. The experiment in a line: Antimycobacterial activity against Mycobacterium tuberculosis H37Rv ATCC 27294 after 7 days by broth dilution method. In kind it is functional. The settings on record: H37Rv ATCC 27294, 168 h. A general note: Broth dilution looks for growth in wells or tubes with falling amounts of substance.
Series [3] can be described thus: Selectivity index, ratio of IC50 for African green monkey Vero E6 cells to MIC50 for Mycobacterium bovis BCG ATCC 35734. In kind it is toxicity, Vero C1008. As to conditions: read-out: Selectivity Index.

In brackets after ≈: the same amount, converted by molar mass.

For orientation: IC50 means the concentration needed to halve the response being measured. What is called HC50 is the concentration giving 50% haemolysis. Turning to `CCCCCCCCn1cc(CN2CCC3(CC2)OCCO3)c2ccc(OCCC)cc21`, in the series on Vero C1008, the half-maximal inhibitory concentration (IC50) stood at 29 µM. The HC50 at 1 h in series [1] came out at 31 µM.
As for `CCCCCCCCn1cc(CN2CCC3(CC2)OCCCO3)c2ccc(C#N)cc21`, the IC50 in the series on Vero C1008 was determined as 22 µM. In addition, the 50% haemolytic concentration (HC50) at 1 h in series [1] was > 300 µM.
As for `CCCCCCCCn1cc(CN2CCC3(CCN(Cc4ccccc4)CC3)CC2)c2ccc(OC)cc21`, in the series on Vero C1008, the IC50 worked out at 14 µM. The same compound gave an HC50 at 1 h in series [1] of 69 µM.
By MIC50 is commonly meant an inhibitory concentration at the 50% level, which refers to growth in some studies and to a panel of isolates in others. Broadly, the MIC90 is the lowest concentration that inhibits either 90% of growth or 90% of the strains tested, depending on the study. The ΔTm is the shift of the melting midpoint relative to a reference. Take `CCCCCCCCn1cc(CN2CCC3(CC2)OCCS3)c2ccc(OC)cc21`: the IC50 in the series on Vero C1008 worked out at 64 µM. In series [2], the MIC50 was 0.6 µM (≈ 0.258 µg/mL) and the MIC90 turned out to be 0.95 µM (≈ 0.409 µg/mL). Further, the concentration for 50% haemolysis (HC50) at 1 h in series [1] is > 300 µM. Further, the ΔTm in the series on Lipid bilayer was 4 °C.
Take `CCCCCCCCn1cc(CN2CCC3(CC2)OC[C@H](C)O3)c2ccc(OC)cc21`: the concentration for half-maximal inhibition (IC50) in the series with Vero C1008 was determined as 34 µM. In series [1], this compound displayed an HC50 at 1 h of 51 µM.
Regarding `CCCCCCCCn1cc(CN2CCC3(CCc4ccccc43)CC2)c2ccc(OC)cc21`, the 50% inhibitory concentration (IC50) with Vero C1008 is 31 µM. Moreover, the selectivity ratio in series [3] was 31. Besides, in series [1], the concentration for 50% haemolysis (HC50) at 1 h is > 300 µM.
For the compound `CCCCCCCCn1cc(CN2CCC3(CC2)OCCCO3)c2ccc(OCCC)cc21`, the 50% inhibitory concentration (IC50) in the series with Vero C1008 came out at 29 µM. The same compound came in with an HC50 at 1 h in series [1] of 27 µM.
For the compound `CCCCCCCCn1cc(CN2CCC3(CC2)OCCO3)c2ccc(C#N)cc21`, in the series with Vero C1008, the IC50 was 59 µM. For the same compound, in series [1], the HC50 at 1 h is > 300 µM.
The like results for `CCCCCCCCn1cc(CNC2CCC3(CC2)OCCO3)c2ccc(OC)cc21` were, in that order, 22 µM and 207 µM.
For `CCCCCCCCn1cc(CNCC2CC3CCC2C3)c2ccc(OC)cc21` (configuration not stated), in the series with Vero C1008, the 50% inhibitory concentration (IC50) amounted to 10 µM. In series [1], this compound yielded an HC50 at 1 h of 19 µM.
For the compound `CCCCCCCCn1cc(CN2CCOC3(CCCOC3)C2)c2ccc(OC)cc21` (configuration not stated), in the series on Vero C1008, the IC50 is > 500 µM. In addition, in series [3], the selectivity ratio is > 278. In addition, the HC50 at 1 h in series [1] is > 300 µM.
For `CCCCCCCCn1cc(CNCC2CC3CC3C2)c2ccc(OC)cc21` (configuration not stated), in the series on Vero C1008, the IC50 worked out at 10 µM. In series [1], this compound showed a 50% haemolytic concentration (HC50) at 1 h of 33 µM.
In the case of `COc1ccc2c(CN3CCCCC3)cn(CCCc3ccccc3)c2c1`, the IC50 with Vero C1008 turned out to be 43 µM.
For the compound `CCCCCCCCn1cc(CN2CCC3(CC2)OCCO3)c2ccc([N+](=O)[O-])cc21`, in the series on Vero C1008, the IC50 turned out to be 62 µM. Moreover, the 50% haemolytic concentration (HC50) at 1 h in series [1] is > 300 µM.
Consider `COc1ccc2c(CN3CCC4(CC3)OCCCO4)cn(CCCOc3ccc(C)c(C)c3)c2c1`, for which the concentration for 50% haemolysis (HC50) at 1 h in series [1] is > 300 µM.
Turning to `COc1ccc(OCCCn2cc(CN3CCC4(CC3)OCCCO4)c3ccc(OC)cc32)cc1`, the IC50 with Vero C1008 came to 46 µM. Also, the concentration for 50% haemolysis (HC50) at 1 h in series [1] is > 300 µM.
With `COc1ccc2c(CN3CCC4(CC3)OCCCO4)cn(CCCOc3ccccc3)c2c1`, the 50% haemolytic concentration (HC50) at 1 h in series [1] is > 300 µM.
`CCCCCCCCn1cc(CN2CCC3(CC2)OC(C)C(C)O3)c2ccc(OC)cc21` (configuration not stated): in the series with Vero C1008, the IC50 turned out to be 34 µM. Further, the selectivity ratio in series [3] was determined as 49. In series [1], this compound came in with a 50% haemolytic concentration (HC50) at 1 h of 76 µM.
`CCCCCCCCn1cc(CN2CCCCC2)c2ccc(C#N)cc21`: in the series on Vero C1008, the IC50 was found to be 22 µM.
For `CCCCCCCCn1cc(CN2CC(c3ccccc3)C2)c2ccc(OC)cc21`, the IC50 in the series on Vero C1008 was 44 µM. Besides, in series [1], the concentration for 50% haemolysis (HC50) at 1 h was > 300 µM.
As for `COc1ccc(CCCn2cc(CN3CCC4(CC3)OCCO4)c3ccc(OC)cc32)cc1`, the half-maximal inhibitory concentration (IC50) with Vero C1008 was 31 µM.
`COc1ccc2c(CN3CCC4(CC3)OCCCO4)cn(CCCCc3ccccc3)c2c1`: the IC50 with Vero C1008 stood at 21 µM. Also, the 50% haemolytic concentration (HC50) at 1 h in series [1] is > 300 µM.
As to `CCCCCCCCn1cc(CN2[C@H]3CCC[C@@H]2CCC3)c2ccc(OC)cc21`, the half-inhibitory concentration (IC50) with Vero C1008 stood at 31 µM. Further, the selectivity ratio in series [3] stood at 8. The compound further returned a concentration for 50% haemolysis (HC50) at 1 h in series [1] of 109 µM.
On to `CCCCCCCCn1cc(CN2CCC3(C=Cc4ccccc43)CC2)c2ccc(OC)cc21`, for which, in the series on Vero C1008, the IC50 was 44 µM. In series [3], the selectivity ratio was 44. Besides, in series [1], the 50% haemolytic concentration (HC50) at 1 h is > 300 µM.
For the compound `CCCCCCCCn1cc(CN2CCC3(CC2)OCCCO3)c2ccc(OC(C)C)cc21`, the IC50 in the series on Vero C1008 is 20 µM. The HC50 at 1 h in series [1] was determined as 29 µM.
Turning to `CCCCCCCCn1cc(CN2CCCCC2)c2ccc([N+](=O)[O-])cc21`, the concentration for half-maximal inhibition (IC50) with Vero C1008 was determined as 23 µM.
Regarding `CCCCCCCCn1cc(CN2CCC3(CC2)OC[C@@H](C)O3)c2ccc(OC)cc21`, in the series on Vero C1008, the IC50 is 37 µM. Moreover, the HC50 at 1 h in series [1] worked out at 75 µM.
Regarding `CCCCCCCCn1cc(CN2CCC3(CC2)SCCCS3)c2ccc(OC)cc21`, the concentration for half-maximal inhibition (IC50) in the series on Vero C1008 amounted to 152 µM. In series [2], this compound had an MIC50 of 0.5 µM (≈ 0.23 µg/mL) and an MIC90 of 0.78 µM (≈ 0.359 µg/mL). In addition, the concentration for 50% haemolysis (HC50) at 1 h in series [1] was > 300 µM.
As for `COc1ccc2c(CN3CCC4(CC3)OCCO4)cn(CCCc3ccccc3)c2c1`, in the series on Vero C1008, the half-maximal inhibitory concentration (IC50) was found to be 35 µM.
`COc1ccc2c(CN3CCC4(CC3)OCCCO4)cn(CCCOc3ccc(F)cc3)c2c1`: the 50% haemolytic concentration (HC50) at 1 h in series [1] was > 300 µM.
Take `CCCCCCCCn1cc(CN2CCC3(CC2)OCCO3)c2ccc(OC(C)C)cc21`: the IC50 in the series on Vero C1008 turned out to be 41 µM. The compound also registered an HC50 at 1 h in series [1] of 56 µM.
For `CCCCCCCCn1cc(CN2CCC3(CC2)OCCCO3)c2ccc([N+](=O)[O-])cc21`, in the series with Vero C1008, the IC50 came to 28 µM. For the same compound, the HC50 at 1 h in series [1] was > 300 µM.
Regarding `CCCCCCCCn1cc(CNCC2CCC3CC3C2)c2ccc(OC)cc21` (configuration not stated), the 50% inhibitory concentration (IC50) in the series with Vero C1008 was 20 µM. Besides, the selectivity ratio in series [3] was determined as 13.
Regarding `CCCCCCCCn1cc(CN2CCCCC2)c2ccc(OC(C)C)cc21`, the 50% inhibitory concentration (IC50) with Vero C1008 is 26 µM.
Consider `CCCCCCCCn1cc(CN2CCC3(CC2)OCCCO3)c2cccc([N+](=O)[O-])c21`, for which the IC50 in the series with Vero C1008 is 49 µM. Also, the HC50 at 1 h in series [1] is > 300 µM.
For `CCCCCCCCn1cc(CN2CCC3(CCO3)CC2)c2ccc(OC)cc21`, the IC50 in the series on Vero C1008 amounted to 31 µM. Also, the selectivity ratio in series [3] was 16. In series [1], the HC50 at 1 h came to 88 µM.
As to `CCCCCCCCn1cc(CN2CCC3(CC2)OCCO3)c2ccc(OCc3ccccc3)cc21`, in the series with Vero C1008, the IC50 is 36 µM. In addition, in series [1], the 50% haemolytic concentration (HC50) at 1 h is > 300 µM.
For `CCCCCCCCn1cc(CN2CCC3(CC2)SCCS3)c2ccc(OC)cc21`, the concentration for half-maximal inhibition (IC50) in the series with Vero C1008 was > 200 µM. In series [2], this compound returned an MIC50 of 0.7 µM (≈ 0.313 µg/mL) and an MIC90 of 1.1 µM (≈ 0.491 µg/mL). In addition, the selectivity ratio in series [3] is > 400. Moreover, the concentration for 50% haemolysis (HC50) at 1 h in series [1] is > 300 µM. The ΔTm in the series on Lipid bilayer was found to be 4 °C.
For `CCCCCCCCn1cc(CN2CCC3(CC2)OCCCO3)c2ccc(OCc3ccccc3)cc21`, the IC50 in the series with Vero C1008 worked out at 27 µM. In addition, in series [1], the 50% haemolytic concentration (HC50) at 1 h is > 300 µM.
Regarding `COc1ccc2c(CN3CCC4(CC3)OCCCO4)cn(CCCOCc3ccccc3)c2c1`, the IC50 in the series on Vero C1008 was 54 µM.
On to `CCCCCCCCn1ccc2cc(OCCCN3CCCCCC3)ccc21`, for which, in the series with Vero C1008, the half-maximal inhibitory concentration (IC50) was determined as 34 µM. Further, in the series with Lipid bilayer, the shift in melting temperature (ΔTm) was found to be 1 °C.
In the case of `CCCCCCCCn1cc(CN2CCCC3(CC2)OCCCS3)c2ccc(OC)cc21` (configuration not stated), the 50% inhibitory concentration (IC50) in the series on Vero C1008 came to 34 µM. The 50% haemolytic concentration (HC50) at 1 h in series [1] worked out at 132 µM.
The like results for `CCCCCCCCn1cc(CN2CCCC3(CC2)OCCS3)c2ccc(OC)cc21` (configuration not stated) were, in that order, 35 µM and > 300 µM.
With `COc1ccc2c(CN3CCC4(CC3)OCCCO4)cn(CCCOc3ccc(C)cc3)c2c1`, the HC50 at 1 h in series [1] is > 300 µM.
`CCCCCCCCn1cc(CNC2Cc3ccccc3C2)c2ccc(OC)cc21`: the IC50 in the series with Vero C1008 is 24 µM. The selectivity ratio in series [3] amounted to 6.
Take `CCCCCCCCn1cc(CNCC2CCC3(CCCC3)O2)c2ccc(OC)cc21` (configuration not stated): the IC50 in the series with Vero C1008 was 21 µM. Moreover, in series [3], the selectivity ratio was determined as 12.
With `CCCCCCCCn1ccc2ccc(OCCCN3CCCCCC3)cc21`, in the series on Vero C1008, the IC50 is 33 µM.
